Results published in ChEMBL document CHEMBL1139789, “Synthesis of neuroprotective cyclopentenone prostaglandin analogs: suppression of manganese-induced apoptosis of PC12 cells” (Bioorg Med Chem Lett, 2007).
The source made the active and inactive calls. The calls are words filed in the database; no cut-off is given here.

Assays:
[1] = test system: PC-12; test: Inhibition of manganese ion-induced apoptosis in PC12 cells assessesed as suppression of DNA fragmentation upto 20 uM; type: functional, cell-based
Procedure, shortened: (§1)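 PC12 cells (2·10⁷) preincubated with test agent at 10 and 20 μM for 30 min at 37 °C in DMEM plus 5% FBS. MnCl₂ then added to 0.25 mM and incubation continued 20 h at 37 °C. Soluble DNA extracted, run on agarose gels, laddering visualized on UV transilluminator.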

[2] = test system: PC-12; test: Toxicity in PC12 cells assessed by measuring DNA fragmentation at 10 uM; type: cell-based, Homo sapiens; conditions: pc-12, 10 µM
Procedure, shortened: (§2)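 PC12 cells (2·10⁷) exposed to agent at 10 and 20 μM in DMEM with 5% FBS at 37 °C, 30 min preincubation, then 20 h further incubation with no MnCl₂ added. Apoptosis judged by DNA laddering: soluble DNA extracted, agarose gel electrophoresis, UV transilluminator visualization.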

[3] = test system: PC-12; test: Inhibition of manganese ion-induced apoptosis in PC12 cells assessesed as suppression of DNA fragmentation at 10 uM; type: functional; conditions: Rattus norvegicus; procedure, shortened: as §1
[4] = test system: PC-12; test: Toxicity in PC12 cells assessed by measuring DNA fragmentation upto 20 uM; type: cell-based, Homo sapiens; procedure, shortened: as §2

SMILES | Activity [1] | Activity [2] | inhibition at 10 µM [3] [%] | Activity [4]
CCCCC/C=C/C=C1/C(=O)C=CC1C/C=C\CCCC(=O)O (stereo unspecified) | inactive | Toxic | – | –
COC(=O)CCCCC/C=C1/C(=O)C=C[C@H]1CCCCCCc1ccc(C)cc1 | – | Toxic | 50 | –
CCCCC[C@H](O)/C=C/[C@H]1C=CC(=O)/C1=C/CCCCCC(=O)OC | inactive | Toxic | – | –
COC(=O)CCCCCC[C@@H]1C=CC(=O)/C1=C/CCCCOc1ccc(Br)cc1 | inactive | Toxic | – | –
CCCCCCCC[C@@H]1C=CC(=O)/C1=C/CCCCCC(=O)OC | – | – | 50 | –
COC(=O)CCCCC/C=C1\CC=CC1=O | inactive | – | – | Non-toxic
COC(=O)CCCCCC[C@@H]1C(=O)C=C[C@H]1CCCCCCc1ccc(C)cc1 | inactive | – | – | Non-toxic
COC(=O)CCCCC/C=C1/C(=O)CC[C@H]1CCCCCCc1ccc(C)cc1 | inactive | – | – | Non-toxic
CCCCCCC/C=C1/C(=O)C=C[C@@H]1CCCCCCC(=O)OC | – | – | 50 | Non-toxic
COC(=O)CCCCCC[C@H]1C=CC(=O)/C1=C/CCCCCc1ccc(C)cc1 | – | – | 50 | Non-toxic
COC(=O)CCCCCC[C@H]1C=CC(=O)/C1=C/CCCCOc1ccc(Br)cc1 | – | – | < 50 | Non-toxic
